In ChEMBL document CHEMBL1126175, “Synthesis and antibacterial activity of new tetracyclic quinolone antibacterials” (J Med Chem, 1992) one finds MIC data, which are given here for five compounds.

Converted amounts (≈) assume the structure as drawn. A value given as a limit tells only on which side of the number the result lay.

One experiment has as its system Escherichia coli. Description: In vitro antibacterial activity against Escherichia coli KC-14, Ec(K), (gram-negative). Type of experiment: functional. In outline:
(§1)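 MIC by serial 2-fold agar dilution on Mueller–Hinton agar; inoculum about 10^6 CFU/mL; MIC taken as lowest concentration preventing visible growth after 18 h at 37 °C.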
`CN1CCN(c2c(F)cc3c(=O)c(S(=O)(=O)O)c4scc5n4c3c2OC5)CC1` gave a minimum inhibitory concentration (MIC) of more than 100 µg/mL.
Still for that read-out and setting: for `CN1CCN(c2c(F)cc3c(=O)cc4scc5n4c3c2OC5)CC1` the value was more than 100 µg/mL.
On the same count and under the same terms, for `CCNCC1CCN(c2c(F)cc3c(=O)c(C(=O)O)c4scc5n4c3c2OC5)C1` (centres undefined) the value was 0.39 µg/mL (≈ 0.934 µM); for `C[C@@H]1CN(c2c(F)cc3c(=O)c(C(=O)O)c4scc5n4c3c2OC5)C[C@H](C)N1.Cl`, 0.1 µg/mL; for `O=C(O)c1c(=O)c2cc(F)c(N3CCCC3)c3c2n2c(csc12)CO3`, 0.2 µg/mL (≈ 0.555 µM).

A further experiment deals with Enterococcus faecalis. Briefly: In vitro antibacterial activity against Enterococcus faecalis IID 682,[…],(gram-positive). Type of experiment: functional. In outline: as §1
As to `CN1CCN(c2c(F)cc3c(=O)c(S(=O)(=O)O)c4scc5n4c3c2OC5)CC1`, the MIC was more than 100 µg/mL.
Same read-out and setting: for `CN1CCN(c2c(F)cc3c(=O)cc4scc5n4c3c2OC5)CC1` the value was more than 100 µg/mL.
In turn, `CCNCC1CCN(c2c(F)cc3c(=O)c(C(=O)O)c4scc5n4c3c2OC5)C1` (centres undefined) registered an MIC of 0.39 µg/mL (≈ 0.934 µM).
With `C[C@@H]1CN(c2c(F)cc3c(=O)c(C(=O)O)c4scc5n4c3c2OC5)C[C@H](C)N1.Cl`, the MIC stood at 0.78 µg/mL. Against the preceding compound, the MIC is about 2-fold higher.
Still for that read-out and setting: for `O=C(O)c1c(=O)c2cc(F)c(N3CCCC3)c3c2n2c(csc12)CO3` the value was 0.2 µg/mL (≈ 0.555 µM).

The subject of the next experiment is Pseudomonas aeruginosa. Briefly: In vitro antibacterial activity against Pseudomonas aeruginosa IFO 3445,Pa(I),(gram-negative). Type of experiment: functional. The gist of the method: as §1
`CN1CCN(c2c(F)cc3c(=O)c(S(=O)(=O)O)c4scc5n4c3c2OC5)CC1` showed an MIC of more than 100 µg/mL.
Same read-out and setting: for `CN1CCN(c2c(F)cc3c(=O)cc4scc5n4c3c2OC5)CC1` the value was more than 100 µg/mL; for `CCNCC1CCN(c2c(F)cc3c(=O)c(C(=O)O)c4scc5n4c3c2OC5)C1` (centres undefined), 25 µg/mL (≈ 59.9 µM).
The compound `C[C@@H]1CN(c2c(F)cc3c(=O)c(C(=O)O)c4scc5n4c3c2OC5)C[C@H](C)N1.Cl` gave an MIC of 3.13 µg/mL.
The same measure, in the same setting: for `O=C(O)c1c(=O)c2cc(F)c(N3CCCC3)c3c2n2c(csc12)CO3` the value was 1.56 µg/mL (≈ 4.33 µM).

In a further experiment the test system is Klebsiella pneumoniae. Description: In vitro antibacterial activity against klebsiella pneumoniae B54,Kp,(gram-negative). It is filed as functional.
Turning to `CN1CCN(c2c(F)cc3c(=O)c(S(=O)(=O)O)c4scc5n4c3c2OC5)CC1`, the MIC is more than 100 µg/mL.
Compound `CN1CCN(c2c(F)cc3c(=O)cc4scc5n4c3c2OC5)CC1` had an MIC of more than 100 µg/mL.
On the same count and under the same terms, for `CCNCC1CCN(c2c(F)cc3c(=O)c(C(=O)O)c4scc5n4c3c2OC5)C1` (centres undefined) the value was 0.39 µg/mL (≈ 0.934 µM); for `C[C@@H]1CN(c2c(F)cc3c(=O)c(C(=O)O)c4scc5n4c3c2OC5)C[C@H](C)N1.Cl`, 0.39 µg/mL.
On the same count and under the same terms, for `O=C(O)c1c(=O)c2cc(F)c(N3CCCC3)c3c2n2c(csc12)CO3` the value was 0.2 µg/mL (≈ 0.555 µM).

For another experiment, the system named is Staphylococcus aureus. Briefly: In vitro antibacterial activity against staphylococcus aureus IID 803,(gram-positive). It is filed as functional. In outline:
as §1
For `CN1CCN(c2c(F)cc3c(=O)c(S(=O)(=O)O)c4scc5n4c3c2OC5)CC1`, the MIC was more than 100 µg/mL.
As for `CN1CCN(c2c(F)cc3c(=O)cc4scc5n4c3c2OC5)CC1`, the MIC is more than 100 µg/mL.
The same measure, in the same setting: for `CCNCC1CCN(c2c(F)cc3c(=O)c(C(=O)O)c4scc5n4c3c2OC5)C1` (centres undefined) the value was 0.2 µg/mL (≈ 0.479 µM).
`C[C@@H]1CN(c2c(F)cc3c(=O)c(C(=O)O)c4scc5n4c3c2OC5)C[C@H](C)N1.Cl`: the MIC came to 0.2 µg/mL.
On the same count and under the same terms, for `O=C(O)c1c(=O)c2cc(F)c(N3CCCC3)c3c2n2c(csc12)CO3` the value was 0.05 µg/mL (≈ 0.139 µM).

The subject of the next experiment is Staphylococcus epidermidis. Description: In vitro antibacterial activity against staphylococcus epidermidis IAM 1296, (gram-positive). It is filed as functional. In outline: as §1
Compound `CN1CCN(c2c(F)cc3c(=O)c(S(=O)(=O)O)c4scc5n4c3c2OC5)CC1` returned an MIC of more than 100 µg/mL.
Still for that read-out and setting: for `CN1CCN(c2c(F)cc3c(=O)cc4scc5n4c3c2OC5)CC1` the value was more than 100 µg/mL.
Same read-out and setting: for `CCNCC1CCN(c2c(F)cc3c(=O)c(C(=O)O)c4scc5n4c3c2OC5)C1` (centres undefined) the value was 0.1 µg/mL (≈ 0.24 µM); for `C[C@@H]1CN(c2c(F)cc3c(=O)c(C(=O)O)c4scc5n4c3c2OC5)C[C@H](C)N1.Cl`, 0.39 µg/mL; for `O=C(O)c1c(=O)c2cc(F)c(N3CCCC3)c3c2n2c(csc12)CO3`, 0.05 µg/mL (≈ 0.139 µM).

A further experiment concerns Pseudomonas aeruginosa. Briefly: In vitro antibacterial activity against Pseudomonas aeruginosa E-2,Pa(E),(gram-negative). Type of experiment: functional. The gist of the method:
as §1
`CN1CCN(c2c(F)cc3c(=O)c(S(=O)(=O)O)c4scc5n4c3c2OC5)CC1` came in with an MIC of more than 100 µg/mL.
Same read-out and setting: for `CN1CCN(c2c(F)cc3c(=O)cc4scc5n4c3c2OC5)CC1` the value was more than 100 µg/mL; for `CCNCC1CCN(c2c(F)cc3c(=O)c(C(=O)O)c4scc5n4c3c2OC5)C1` (centres undefined), 3.13 µg/mL (≈ 7.5 µM); for `C[C@@H]1CN(c2c(F)cc3c(=O)c(C(=O)O)c4scc5n4c3c2OC5)C[C@H](C)N1.Cl`, 3.13 µg/mL.
With `O=C(O)c1c(=O)c2cc(F)c(N3CCCC3)c3c2n2c(csc12)CO3`, the MIC stood at 1.56 µg/mL (≈ 4.33 µM). Against the preceding compound, the MIC is about 2-fold lower.

Another experiment deals with Staphylococcus aureus. Description: In vitro antibacterial activity against staphylococcus aureus FDA 209P JC-1,Sa(F)(gram-positive). Type of experiment: functional. The gist of the method: as §1
As to `CN1CCN(c2c(F)cc3c(=O)c(S(=O)(=O)O)c4scc5n4c3c2OC5)CC1`, the MIC is more than 100 µg/mL.
`CN1CCN(c2c(F)cc3c(=O)cc4scc5n4c3c2OC5)CC1`: the MIC was more than 100 µg/mL.
Same read-out and setting: for `CCNCC1CCN(c2c(F)cc3c(=O)c(C(=O)O)c4scc5n4c3c2OC5)C1` (centres undefined) the value was 0.2 µg/mL (≈ 0.479 µM); for `C[C@@H]1CN(c2c(F)cc3c(=O)c(C(=O)O)c4scc5n4c3c2OC5)C[C@H](C)N1.Cl`, 0.2 µg/mL.
`O=C(O)c1c(=O)c2cc(F)c(N3CCCC3)c3c2n2c(csc12)CO3` registered an MIC of 0.025 µg/mL (≈ 0.0694 µM).

The subject of another experiment is Escherichia coli. Description: In vitro antibacterial activity against Escherichia coli NIHJ JC-2,(gram-negative).
`CN1CCN(c2c(F)cc3c(=O)c(S(=O)(=O)O)c4scc5n4c3c2OC5)CC1` registered an MIC of more than 100 µg/mL.
Same read-out and setting: for `CN1CCN(c2c(F)cc3c(=O)cc4scc5n4c3c2OC5)CC1` the value was more than 100 µg/mL.
On to `C[C@@H]1CN(c2c(F)cc3c(=O)c(C(=O)O)c4scc5n4c3c2OC5)C[C@H](C)N1.Cl`, for which the lowest concentration to inhibit growth (MIC) was 0.2 µg/mL.
The same measure, in the same setting: for `O=C(O)c1c(=O)c2cc(F)c(N3CCCC3)c3c2n2c(csc12)CO3` the value was 0.2 µg/mL (≈ 0.555 µM).

In general, MIC refers to the lowest concentration that inhibits growth of the organism.
